Assay results published in ChEMBL document CHEMBL4052792, “3-Hydroxykynurenine, a Tryptophan Metabolite Generated during the Infection, Is Active Against Trypanosoma cruzi” (ACS Med Chem Lett, 2017).
Active and inactive are the calls of the source. No cut-off for these calls is given here.

Assays:
[1] = Induction of apoptosis in BALB/C mouse BMDM assessed as cells with hypodiploid DNA content at 0.2 uM after 24 hrs by FITC/propidium iodide staining based flow cytometric analysis (reference value: 29.9%); format: functional
Trypanosoma cruzi [2] = assay: Trypanocidal activity against Trypanosoma cruzi Tulahuen trypomastigotes assessed as reduction in parasites after 72 hrs by trypan blue assay; format: functional
How it was run: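 Bloodstream trypomastigotes were incubated at 37 °C in culture medium alone or with increasing doses for 24, 48 and 72 h. Parasite death was scored as percentage by trypan blue exclusion. Results are means ± SD of three independent experiments.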

Trypanosoma cruzi [3] = assay: Trypanocidal activity against Trypanosoma cruzi Tulahuen amastigotes infected in BALB/C mouse bone marrow derived macrophages assessed as decrease in intracellular parasite growth after 72 hrs by immunofluorescence assay; format: functional, cell-based
How it was run: (§1)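 Macrophages were infected with trypomastigotes and treated with 3-HK for 24 h. Immunofluorescence counts were made at 72 h post-infection. Intracellular parasites per 200 cells were expressed relative to medium-treated cultures, and infected cells were counted among 200 macrophages. Data are means ± SD of four independent experiments.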

Trypanosoma cruzi [4] = assay: (§2) Trypanocidal activity against Trypanosoma cruzi Tulahuen amastigotes infected in BALB/C mouse bone marrow derived macrophages assessed as parasite infected macrophages at 0.2 uM treated for 24 hrs followed by compound washout measured after 48 hrs by immunofluorescence assay (reference value: 26.84 +/- 7.81%); format: functional
Trypanosoma cruzi [5] = assay: as §2, with “1200” for “0.2”; format: functional
Trypanosoma cruzi [6] = assay: as §2, with “2000” for “0.2”; format: functional
Trypanosoma cruzi [7] = assay: Trypanocidal activity against Trypanosoma cruzi Tulahuen amastigotes infected in BALB/C mouse bone marrow derived macrophages assessed as endocytic index at 0.2 uM treated for 24 hrs followed by compound washout measured after 48 hrs by immunofluorescence assay (reference value: 213.66 +/- 58.79); format: functional
J774 = assay: Cytotoxicity against mouse J774 assessed as reduction in cell viability at 0.2 to 2000 uM after 24 hrs by trypan blue exclusion assay; format: cell-based; settings: j774, 24 h
How it was run: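 Mammalian cells (human PBMC, Swan 71, Jurkat; bone marrow-derived macrophages; J774) were exposed to 3-HK at 0.2 to 2000 μM for 24 h. Viability was then scored by trypan blue exclusion.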

[8] = Induction of apoptosis in BALB/C mouse BMDM assessed as cells with hypodiploid DNA content at 2 uM after 24 hrs by FITC/propidium iodide staining based flow cytometric analysis (reference value: 29.9%); format: functional
Trypanosoma cruzi [9] = assay: Trypanocidal activity against Trypanosoma cruzi Tulahuen amastigote forms infected in BALB/C mouse bone marrow derived macrophages assessed as decrease in parasite growth at 200 uM after 72 hrs by immunofluorescence assay; format: functional; how it was run: as §1

## Nc1c(O)cccc1C(=O)C[C@H](N)C(=O)O
[1]
  Activity: 27.5%
Trypanosoma cruzi [2]
  IC50: 20 to 200 µM
Trypanosoma cruzi [3]
  Activity: Dose-dependent effect
Trypanosoma cruzi [4]
  Activity: 10.85%
Trypanosoma cruzi [5]
  Activity: 14.83%
Trypanosoma cruzi [6]
  Activity: 16.31%
Trypanosoma cruzi [7]
  Activity: 67.61
J774
  Activity: Non-Toxic
[8]
  Activity: 28.2%
Trypanosoma cruzi [9]
  Activity: Active
